Sampled rows, rich in hits. Any-hit rate of the full collection: about 2.6%.
TAAR1 antag: human TAAR1 antagonism. CHO RD-HGA16 TAAR1, Fluo-8 calcium fluorescence, antagonist. hit rate 1.5% among 360,000. inhibition, % at 3 µM. AID 624466;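 active = inhibition above a per-plate cutoff, the mean inhibition of test compounds on that plate plus 3 SD, cut at about 49% in these data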;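 also: 0% = DMSO plus EC80 beta-PEA response and 100% = DMSO alone without agonist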
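Test system: CHO RD-HGA16 cells bearing hTAAR1 | Reagent: β-PEA, EC80 | Compound dosing: 3 µM, single point | Schedule: Dye loading 75 min at 37 °C, then 30 min room temperature | Signal: Calcium fluorescence with Fluo-8 | Evaluation: Percent inhibition of PEA-evoked calcium signal, max/basal emission ratio | Control set: DMSO-only wells and EC80 β-PEA-stimulated wells | Repeats: Singlicate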
VLA-4 inh: inhibition in a human VLA-4 binding assay | inhibition, % (about 7 µM as worked out from the volumes in the protocol) | VLA-4 expressing cells, ligand binding flow cytometry | AID 2557 | P13612 | hit rate 0.2% among 330,000; in the data active = inhibition above about 50%
Rce1 inh: blocks yeast Ras-converting enzyme | hit rate 0.27% among 290,000 | yeast membranes, quenched prenylated peptide cleavage fluorescence | calls only;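 active = fall in fluorescence gain of 50% or more versus controls, with final raw signal at or below 3038400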;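 also: plate controls were neutral control wells for no effect and wells lacking membranes for full effect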
TAAR1 agonist: human TAAR1 agonism | Q96RJ0 | CHO RD-HGA16 TAAR1, Fluo-8 calcium fluorescence; vehicle wells 0%, saturating PEA agonist 100% | activation, % at 3 µM | hit rate 0.99% among 360,000;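 active = activation above the mean activation of all test compounds in the run plus 3 SD, cut at about 38% in these data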
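Benchmarks: low control DMSO, high control PEA (EC100); System: CHO RD-HGA16 cells carrying human TAAR1 plus Gα16; Detection: Fluo-8 fluorescence, 5 s baseline then 140 s kinetic read; Schedule: 17-24 h plating, Fluo-8 75 min 37 °C, 30 min RT; Read-out basis: % activation from peak over basal fluorescence ratio, DMSO-to-PEA scaled.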
Platelet DG rel: platelet dense granule release activity; human platelet-rich plasma, SFLLRN dense granule ATP release, luminescence; inhibition, %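 (compounds screened at 7.5 µM in platelet-rich plasma)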; hit rate 0.22% among 300,000; AID 1663;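 active = mean replicate score, as percent of positive control, at or above 50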
TAAR1 nonsel count: counter-screen for TAAR1 antagonists: nonselective antagonists. shares compounds with TAAR1 antag. counterscreen cell line, calcium fluorescence, antagonist mode. inhibition, % at 3 µM. hit rate 77% among 2,400. AID 651780; in the data active = inhibition above about 22%;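 also: CHO-Ga16 host cells stimulated with ATP at an EC80 level; 0% = agonist EC80 plus vehicle and 100% = vehicle without agonist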
TAAR1 ant conf: confirmation of human TAAR1 antagonists; TAAR1-expressing cells, fluorescence antagonist read-out; shares compounds with TAAR1 antag; inhibition, % at 3 µM; AID 651785; hit rate 40% among 2,400; in the data active = inhibition above about 49%;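 also: CHO-Ga16 host cells challenged with agonist PEA near its EC80; 0% = agonist at EC80 plus vehicle and 100% = vehicle with no agonist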
Ga16 nonsel ag: counter-screen for TAAR1 antagonists: nonselective Ga16 agonists; hit rate 18% among 2,400; Ga16-expressing cells, calcium fluorescence, agonist counterscreen; activation, % at 3 µM; shares compounds with TAAR1 antag; in the data active = activation above about 12%;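 also: 0% = vehicle wells and 100% = saturating stimulus response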
TAAR1 ag counter: counter-screen for human TAAR1 antagonists: TAAR1 agonists. shares compounds with TAAR1 antag. hTAAR1 cell line, fluorescence activation, agonist mode. activation, % at 3 µM. hit rate 2% among 2,400. AID 651955; in the data active = activation above about 37%;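 also: CHO cells stably expressing TAAR1 with calcium dye readout; 0% = DMSO vehicle and 100% = full agonist response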
Starred values were filed as active, the others as inactive; i = inactive; . = no result given.

SMILES | TAAR1 antag | VLA-4 inh | Rce1 inh | TAAR1 agonist | Platelet DG rel | TAAR1 nonsel count | TAAR1 ant conf | Ga16 nonsel ag | TAAR1 ag counter
Cn1c(N)c(C(=O)COC(=O)c2cc(S(=O)(=O)NCc3ccccc3)ccc2O)c(=O)n(C)c1=O | 23 | . | . | 5 | . | . | . | . | .
O=C(CCc1ccccc1)N[C@@H]1c2ccccc2CC[C@@H]1OCc1ccccc1 | 53* | . | . | 9 | . | 10 | 16 | -1 | -2
CCN(CC(=O)Nc1ccccc1C(F)(F)F)C(=O)c1ccccc1Sc1ccccc1C#N | 4 | 4 | . | 4 | . | . | . | . | .
CC1=NN(c2nc(N)nc(/C(C#N)=C/c3ccc([N+](=O)[O-])o3)n2)C(C)(C)C1 | 59* | . | . | 22 | . | 57* | 66* | 23* | 28
COc1ccc(N2CCN(C(=O)COC(=O)[C@@H](NC(=O)c3c(F)cccc3F)C(C)C)CC2)cc1 | -27 | . | . | 9 | . | . | . | . | .
COc1ccccc1NCC(=O)N1CCN(S(=O)(=O)c2ccccc2)CC1 | 2 | -8 | . | 1 | . | . | . | . | .
CCOC(=O)C1=C(COC(=O)/C=C/c2cccc([N+](=O)[O-])c2)NC(=O)NC1C (stereo not drawn) | 58* | -8 | i | 24 | 0 | 21 | 56* | 15* | 20
Cc1nc(SCC(=O)NC(=O)NC2CCCCC2)nc(C)c1C | -9 | 3 | i | 4 | -1 | . | . | . | .
CCOC(=O)CSc1nc(NC#N)nc(N(CC)CC)n1 | -4 | -6 | i | 10 | -2 | . | . | . | .
O=C(c1ccc2nc(N3CCOCC3)sc2c1)N1CCCC1 | -4 | 34 | i | 1 | 4 | . | . | . | .
COC(=O)C1=C(C)N(Cc2cccc(C(F)(F)F)c2)C(=NCc2ccccc2C(F)(F)F)NC1c1ccc(Cl)cc1 (stereo not drawn) | -24 | . | . | 2 | . | . | . | . | .
CC1(C(=O)Nc2cccnc2)Cc2c(-c3ccc4c(c3)OCO4)ccnc2O1 (stereo not drawn) | -2 | . | . | 0 | . | . | . | . | .
O=C(NC1(Cc2ccccc2)CCN(CCCc2ccccc2)C1=O)c1ccccc1 (stereo not drawn) | 66* | 0 | . | 25 | . | 26* | 48 | 8 | 12
CCOc1ccccc1-c1cc(C(=O)Nc2ccc(C(=O)O)cc2)c2ccccc2n1 | 8 | -5 | i | 2 | 10 | . | . | . | .
Cc1c(Cl)c([N+](=O)[O-])nn1Cc1ccc(C(=O)N/N=C\c2cccc(Br)c2)o1 | 65* | -17 | i | 9 | 9 | 35* | 44 | 7 | 2
O=C(Cc1cccs1)N=Nc1c(O)[nH]c2ccc(Br)cc12 | -7 | -2 | i | -4 | -2 | . | . | . | .
CCOC(=O)c1ccc(NC(=O)CN(C)S(=O)(=O)c2ccc(Br)s2)cc1 | 85* | 19 | i | 12 | 2 | 38* | 48 | 9 | 6
CCOc1cc(C2C3=C(CCCC3=O)N(CCC(=O)O)C3=C2C(=O)CCC3)ccc1OS(=O)(=O)c1ccc(C)cc1 | -6 | -4 | i | 12 | -3 | . | . | . | .
CCOc1ccc(Nc2cc3n(c(=O)n2)CCc2cc(OC)c(OC)cc2-3)cc1 | -14 | 1 | i | 1 | 9 | . | . | . | .
COc1ccc(-c2cc(C(=O)N(C)Cc3ccccc3F)c3ccccc3n2)cc1OC | 78* | 7 | i | 9 | 7 | 28* | 44 | 7 | 5
COc1cccc(/C=N/NC(=O)c2cc(C34CC5CC(CC(C5)C3)C4)[nH]n2)c1 | 57* | 26 | i | 9 | -2 | 23* | 36 | 8 | 18
COc1cccc(NC(=O)CN(C)C(=O)c2cc(-c3ccc(C)o3)nc3ccccc23)c1 | 61* | 0 | . | 20 | . | 32* | 52* | 8 | 7
C/C(=N\Nc1nc(Cl)c(Cl)cc1Cl)c1ccc(S(=O)(=O)NCc2ccco2)cc1 | 65* | 28 | i | 10 | 6 | 40* | 52* | 9 | 5
CCCCCCCCN1C(=O)[C@H](CC(=O)N2CCN(C(=O)C3CC3)CC2)C[C@@]2(C(=O)OC)CCCCC=C12 | -4 | . | . | -2 | . | . | . | . | .
O=C(c1ccc2c(=O)n3c(nc2c1)CCC3)N1CCN(S(=O)(=O)c2ccccc2Br)CC1 | -16 | . | . | 0 | . | . | . | . | .
SMILES | TAAR1 antag | VLA-4 inh | Rce1 inh | TAAR1 agonist | Platelet DG rel | TAAR1 nonsel count | TAAR1 ant conf | Ga16 nonsel ag | TAAR1 ag counter
Cc1csc2nc(CSc3nc4ccccc4o3)c(Br)n12 | 61* | 16 | i | 20 | -1 | 15 | 19 | 5 | 9
Cc1cccc(CN2C(=O)[C@H]3Cc4c([nH]c5ccccc45)C(C)(C)N3C2=O)c1 | 60* | -13 | i | 10 | 0 | 24* | 26 | 2 | 2
COc1ccc(Nc2ncc(C(=O)N3CCN(c4ccc(F)cc4)CC3)c3ccccc23)cc1 | 55* | 0 | i | 25 | 4 | 37* | 54* | 11 | 8
CC(C)(C)OC(=O)NCc1ccc(CNC(=O)c2[nH]cnc2C(=O)Nc2ccccc2F)cc1 | 71* | . | . | 13 | . | 42* | 46 | 11 | 13
Cc1ccc(-c2noc(-c3ccccc3F)n2)cc1 | -8 | -9 | i | 8 | 11 | . | . | . | .
COc1ccc(N(C)S(=O)(=O)c2cccc(C(=O)OCC(=O)Nc3cc(C)ccc3OC)c2)cc1 | 84* | . | . | 9 | . | 34* | 51* | 12* | 8
CC(=O)c1c(C)[nH]c(C(=O)Nc2nc(-c3ccc(-c4ccccc4)cc3)cs2)c1C | 93* | -3 | i | 29 | -8 | 71* | 97* | 27* | 37*
Cc1ccc(S(=O)(=O)N2CCOCC2)cc1C(=O)N1CCC(Cc2ccccc2)CC1 | -12 | -12 | i | 1 | 7 | . | . | . | .
Fc1ccc2nc(-c3ccc(CN4CCC(c5nc6ccccc6[nH]5)CC4)cc3)c(-c3ccccc3)nc2c1 | 54* | . | . | 19 | . | 47* | 55* | 21* | 34
CC(=O)NCCNc1nc(NCc2cccs2)nc2ccsc12 | 23 | . | . | 34 | . | . | . | . | .
COc1ccc2c(C(=O)NCCCCO)c(-c3ccc(S(C)(=O)=O)cc3)sc2c1 | 26 | -1 | . | 9 | . | . | . | . | .
Cc1ccc(C(C)C)c(OCCCNCc2cccnc2)c1 | -10 | 0 | i | 15 | 6 | . | . | . | .
CN(C)S(=O)(=O)c1cccc(NC(=O)c2c[nH]c3ccccc23)c1 | 56* | -8 | i | 34 | -1 | 24* | 61* | 10 | 54*
Cc1ccc(NC(=O)c2ccc(S(=O)(=O)N3CCC(C)CC3)cc2)cc1 | 79* | 22 | i | 29 | 5 | 0 | -4 | 1 | -2
Cn1nccc1C(=O)Nc1cccc(S(=O)(=O)N2CCOCC2)c1 | -10 | 3 | i | 0 | 4 | . | . | . | .
